{"source": "ChEMBL document CHEMBL4043073", "about": "“Boronic Acid Modifications Enhance the Anti-Influenza A Virus Activities of Novel Quindoline Derivatives” (J Med Chem, 2017)", "key": {"A549": {"test_system": "A549", "assay": "Cytotoxicity against human A549 cells at 20 uM after 48 hrs by resazurin based fluorescence method", "format": "cell-based", "conditions": "a549, 48 h", "summary_of_the_method": "(§1)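 Confluent MDCK, A549 or H1299 cells exposed in triplicate to compound for 48 h at 37 °C (A549/H1299 at 20 μM). Resazurin added to 0.2 mg/mL final for 16 h. Fluorescence read at ex 544 / em 595 nm; viability as % of untreated.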"}, "[1]": {"assay": "Drug uptake in human A549 cell cytoplasm at 20 uM after 4 hrs by DAPI staining based confocal microscopic analysis", "format": "ADME", "conditions": "a549, 4 h", "summary_of_the_method": "(§2)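 A549 cells incubated with 20 μM compound 4 h at 37 °C, then fixed and DAPI-stained. Compound intrinsic fluorescence located by confocal microscopy.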"}, "[2]": {"test_system": "Influenza A virus (A/Puerto Rico/8/1934(H1N1))", "assay": "Inhibition of Influenza A virus (A/Puerto Rico/8/34(H1N1)) neuraminidase using MUNANA as substrate preincubated for 30 mins followed by substrate addition measured after 30 mins by fluorescence assay relative to control", "summary_of_the_method": "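Inactivated PR8 virus supernatant mixed with compound (10 μM) in 33 mM MES […], 4 mM CaCl2 for 30 min at 37 °C. MUNANA (20 μM) was added for 30 min at 37 °C and the reaction stopped with glycine/ethanol pH 10.7. Fluorescence read at ex 360 / em 440 nm; zanamivir 10 μM as reference; n = 3.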"}, "[3]": {"assay": "Cytotoxicity against MDCK cells after 48 hrs by resazurin based fluorescence method", "format": "cell-based, Canis lupus familiaris", "conditions": "dog", "summary_of_the_method": "as §1"}, "Influenza A virus [4]": {"test_system": "Influenza A virus", "assay": "Antiviral activity against Influenza A virus (A/Puerto Rico/8/34(H1N1)) infected in MDCK cells assessed as virus yeild reduction at 10 uM preincubated with virus for 1 hr followed by viral infection for 1 hr measured at 24 hrs post infection by crystal violet staining based plaque assay", "format": "functional, cell-based", "conditions": "A/Puerto Rico/8/1934(H1N1)", "summary_of_the_method": "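PR8 (MOI 1.0) preincubated with compound (2.5–10 μM) 1 h at 37 °C, then used to infect MDCK cells. After adsorption, medium with the same compound concentration was added. At 24 h p.i. supernatant virus titer was measured by plaque assay; n = 3.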"}, "Influenza A virus [5]": {"test_system": "Influenza A virus", "assay": "Antiviral activity against Influenza A virus (A/Puerto Rico/8/34(H1N1)) infected in A549 cells assessed as reduction in localization of viral NP protein in nucleus at 10 uM preincubated with virus at 37 degC for 1 hr followed by viral adsorption at 4 degC for 1 hr and subsequent infection in A549 cells measured at 2 to 4 hrs post infection by FITC-staining based immunofluorescence microscopic method", "format": "functional, cell-based", "conditions": "A/Puerto Rico/8/1934(H1N1)", "summary_of_the_method": "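PR8 (MOI 1.0) pretreated with 10 μM compound 1 h at 37 °C, adsorbed 1 h at 4 °C, then A549 cells were kept in infecting medium with 10 μM compound. Fixed with 4% paraformaldehyde at 2 or 4 h p.i., permeabilised with Triton X-100 and blocked. Anti-NP plus FITC secondary, confocal imaging; nuclear NP intensity per unit area quantified (n = 30 images).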"}, "Canis lupus familiaris [6]": {"species_on_record": "Canis lupus familiaris", "assay": "Inhibition of MAPK signaling-mediated nuclear import of viral RNP in MDCK cells infected with Influenza A virus (A/Puerto Rico/8/34(H1N1)) assessed as p38 phosphorylation at 10 uM preincubated with virus for 1 hr followed by viral infection after 4 hrs by Western blot method relative to control (reference value: 5.1)", "format": "cell-based", "summary_of_the_method": "(§3)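 PR8 (MOI 1.0) pretreated with compound 1 h at 37 °C, then MDCK cells were kept in infecting medium with 5 or 10 μM for 4 h; ribavirin 50 μg/mL as comparator. Lysates were immunoblotted for phospho-ERK1/2, p38, NF-κB or Akt, with β-actin/GAPDH loading controls and AP/NBT-BCIP detection. Densitometry was normalised to uninfected cells (= 1.0); n = 3.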"}, "Influenza A virus [7]": {"test_system": "Influenza A virus", "assay": "Antiviral activity against Influenza A virus (A/Puerto Rico/8/34(H1N1)) infected in Kunming mouse assessed as survival rate at 10 mg/kg/day, po qd for 7 days measured on day 14 post infection (reference value: 30%)", "format": "functional", "conditions": "A/Puerto Rico/8/1934(H1N1)"}, "[8]": {"assay": "Drug uptake in human A549 cells at 20 uM after 4 hrs by DAPI staining based confocal microscopic analysis", "format": "ADME, cell-based", "conditions": "a549, 4 h", "summary_of_the_method": "as §2"}, "[9]": {"test_system": "Influenza A virus (A/Puerto Rico/8/1934(H1N1))", "assay": "Inhibition of Influenza A virus (A/Puerto Rico/8/34(H1N1)) hemagglutinin mediated chicken erythrocytes aggregation at 10 uM after 60 mins by hemagglutination test", "format": "cell-based", "summary_of_the_method": "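Hemagglutination inhibition: PR8-induced aggregation of chicken erythrocytes tested with 10 μM compound; anti-HA antibody (0.625–5 μg/mL) as comparator.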"}, "Influenza A virus [10]": {"test_system": "Influenza A virus", "assay": "Antiviral activity against Influenza A virus (A/Puerto Rico/8/34(H1N1)) infected in Kunming mouse assessed as intact columnar epithelium in bronchiole without inflammatory cell infiltration at 10 mg/kg/day, po qd for 4 days by hematoxylin and eosin staining based assay", "format": "functional, organism-based", "conditions": "A/Puerto Rico/8/1934(H1N1)"}, "[11]": {"assay": "Selectivity index, ratio of CC50 for MDCK cells to IC50 for Influenza A virus (A/Puerto Rico/8/34(H1N1)) infected in MDCK cells assessed as reduction in virus-induced cytopathic effect", "format": "toxicity, cell-based", "conditions": "dog, read-out: Ratio CC50/IC50"}, "Influenza A virus [12]": {"test_system": "Influenza A virus", "assay": "Antiviral activity against Influenza A virus H3N2 strain (A/swine/Minnesota/02719/2009) infected in MDCK cells assessed as reduction in viral HA titer by measuring reduction in chicken RBC […] after 24 hrs by hemagglutination test", "format": "functional, cell-based", "summary_of_the_method": "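MDCK cells infected at MOI 3.0 (single-cycle) with PR8, Cal09 or swine H3N2 Minnesota, then treated with compound for 24 h. Supernatant HA titers were read by 2-fold serial dilution with an equal volume of 1% chicken RBCs, 60 min at 4 °C. Expressed as percent of untreated-cell HA titer; IC50 derived; n = 4.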"}, "Canis lupus familiaris [13]": {"species_on_record": "Canis lupus familiaris", "assay": "Inhibition of NFkappaB activation-mediated viral RNA synthesis in MDCK cells infected with Influenza A virus (A/Puerto Rico/8/34(H1N1)) assessed as NF-kB phosphorylation level at 5 uM preincubated with virus for 1 hr followed by viral infection measured after 4 hrs by Western blot method relative to control (reference value: 1.8)", "format": "cell-based", "summary_of_the_method": "as §3"}, "Influenza A virus [14]": {"test_system": "Influenza A virus", "assay": "Antiviral activity against Influenza A virus (A/Puerto Rico/8/34(H1N1)) infected in MDCK cells assessed as virus yeild reduction preincubated with virus at 37 degreeC for 1 hr followed by viral infection for 1 hr measured after 3 days by crystal violet staining based plaque assay", "format": "functional, cell-based", "conditions": "A/Puerto Rico/8/1934(H1N1)", "summary_of_the_method": "(§4)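 Plaque reduction: about 50–100 PFU/well of PR8, Cal09 or Minnesota preincubated with compound (0–10 μM) 1 h at 37 °C. Mixture then adsorbed to MDCK monolayers 1 h at 4 °C. Overlay was DMEM with 1.5% agarose, DEAE-dextran and 1 μg/mL TPCK-trypsin for 3 days at 37 °C. Glutaraldehyde fix, crystal violet stain, plaque count; IC50 derived; n = 4.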"}, "Influenza A virus [15]": {"test_system": "Influenza A virus", "assay": "Antiviral activity against Influenza A virus (A/swine/Minnesota/02719/2009(H3N2)) infected in MDCK cells assessed as virus yeild reduction preincubated with virus at 37 degC for 1 hr followed by viral infection for 1 hr measured after 3 days by crystal violet staining based plaque assay", "format": "functional, cell-based", "summary_of_the_method": "as §4"}, "Vero": {"test_system": "Vero", "assay": "Inhibition of Influenza A virus (A/Puerto Rico/8/34(H1N1)) hemagglutinin expressed in African green monkey Vero cells assessed as reduction in acid-induced syncytium formation preincubated at pH 7 for 15 mins followed by incubation at pH 5 for 10 mins measured after 2 hrs by Hema3Stat Pak-staining based microscopic analysis", "format": "cell-based", "conditions": "Influenza A virus (A/Puerto Rico/8/1934(H1N1))", "summary_of_the_method": "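Vero cells transfected with PR8 HA plasmid. At 16 h HA was cleaved with 5 μg/mL TPCK-trypsin for 15 min at 37 °C. Cells were preincubated with compound 15 min at 37 °C, then held at pH 5.0 with compound for 10 min at 37 °C. After rinsing, cells were kept 2 h in 10% FBS medium, stained with Hema3Stat Pak and examined for syncytia by microscopy.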"}}, "note": "Activity calls are given as the source filed them. The calls are words filed in the database; no cut-off is given here."}
{"compound": "O=C(Nc1ccccc1Nc1c2ccccc2nc2c1[nH]c1ccccc12)c1cccc(B(O)O)c1", "values": [{"measurement": "Activity", "setting": "A549", "value": "Non-Toxic"}, {"measurement": "Drug uptake", "setting": "[1]", "value": "Active"}, {"measurement": "inhibition", "setting": "[2]", "value": 72, "unit": "%"}, {"measurement": "CC50 at 48 h", "setting": "[3]", "value": 142, "unit": "µM"}, {"measurement": "Activity", "setting": "Influenza A virus [4]", "value": "Active"}, {"measurement": "Activity", "setting": "Influenza A virus [5]", "value": "Active"}, {"measurement": "fold change (FC)", "setting": "Canis lupus familiaris [6]", "value": 2.5}, {"measurement": "survival at 10 mg/kg/day", "setting": "Influenza A virus [7]", "value": 90, "unit": "%"}, {"measurement": "Drug uptake", "setting": "[8]", "value": "Active"}, {"measurement": "inhibition", "setting": "[9]", "value": "inactive"}, {"measurement": "Activity", "setting": "Influenza A virus [10]", "value": "Active"}, {"measurement": "selectivity ratio", "setting": "[11]", "value": 27.9}, {"measurement": "Activity", "setting": "Influenza A virus [12]", "value": "Dose-dependent effect"}, {"measurement": "IC50", "setting": "Influenza A virus [12]", "value": 3, "unit": "µM"}, {"measurement": "fold change (FC)", "setting": "Canis lupus familiaris [13]", "value": 0.9}, {"measurement": "IC50", "setting": "Influenza A virus [14]", "value": 3.2, "unit": "µM"}, {"measurement": "IC50", "setting": "Influenza A virus [15]", "value": 2.3, "unit": "µM"}, {"measurement": "inhibition", "setting": "Vero", "value": "inactive"}]}
